From ChEMBL document CHEMBL1128681, “Studies on the monoamine oxidase (MAO)-catalyzed oxidation of phenyl-substituted 1-methyl-4-phenoxy-1,2,3,6-tetrahydropyridine derivatives: factors contributing to MAO-A and MAO-B selectivity” (J Med Chem, 1995)

Assay: Selectivity coefficient as ratio of Kcat/Km for MAO-A and Kcat/Km for MAO-B
How it was run: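 Selectivity coefficient: MAO-A kcat/KM divided by MAO-B kcat/KM. Each value came from spectrophotometric initial-rate kinetics at 100–2000 μM substrate in 100 mM sodium phosphate pH 7.4, with 0.16 μM MAO-A or 0.08 μM MAO-B, and double-reciprocal plot analysis.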

Cc1ccc(OC2=CCN(C)CC2)cc1
Selectivity coefficient: 0.3

CN1CC=C(Oc2cccc([N+](=O)[O-])c2)CC1
Selectivity coefficient: 1.21

CN1CC=C(Oc2cccc(Cl)c2)CC1
Selectivity coefficient: 5.99

CN1CC=C(Oc2ccccc2[N+](=O)[O-])CC1
Selectivity coefficient: 1.7

COc1ccc(OC2=CCN(C)CC2)cc1
Selectivity coefficient: 2.08

COc1cccc(OC2=CCN(C)CC2)c1
Selectivity coefficient: 3.88

CN1CC=C(Oc2ccc([N+](=O)[O-])cc2)CC1
Selectivity coefficient: 2.53

Cc1cccc(OC2=CCN(C)CC2)c1
Selectivity coefficient: 1.16

CN1CC=C(c2ccccc2)CC1
Selectivity coefficient: 0.03

CN1CC=C(Cc2ccccc2)CC1
Selectivity coefficient: 0.08

COc1ccccc1OC1=CCN(C)CC1
Selectivity coefficient: 1.01

Cc1ccccc1OC1=CCN(C)CC1
Selectivity coefficient: 1.4

CN1CC=C(Oc2ccccc2-c2ccccc2)CC1
Selectivity coefficient: 4.35

CN1CC=C(Oc2cccc(-c3ccccc3)c2)CC1
Selectivity coefficient: 8.74

CN1CC=C(Oc2ccccc2Cl)CC1
Selectivity coefficient: 2.99

CN1CC=C(Oc2ccccc2)CC1
Selectivity coefficient: 0.57

CN1CC=C(Oc2ccc(Cl)cc2)CC1
Selectivity coefficient: 2.15

CN1CC=C(Oc2ccc(-c3ccccc3)cc2)CC1
Selectivity coefficient: 4.71
